# pEC50: −log10 of the molar value. Calls of active or inactive are those of the source. No cut-off for these calls is given here.
# Tests used:
# [1] = system: Influenza A virus H3N2; test: Antiviral activity against Influenza A virus (A/Brisbane/10/2007(H3N2)) infected in MDCK cells assessed as reduction in virus-induced cytopathic effect measured on day 5 by Celltiter-Glo luminescence assay; format: functional, organism-based; conditions: 120 h
# Procedure, shortened: (§1)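 MDCK cells were infected with seasonal influenza A strains through NIAID resources and scored for protection from virus-induced cell death. Compounds were tested at four concentrations (0.8, 4, 20, 100 μM). EC50/EC90 (reduction of viral cell death) and CC50 (reduction of cell viability) were derived in μM, and SI50 = CC50/EC50.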
# [2] = system: MDCK; test: (§2) Cytotoxicity against MDCK cells assessed as reduction in cell viability measured on day 5 by Celltiter-Glo luminescence assay; format: cell-based, Canis lupus familiaris; conditions: dog, mdck; procedure, shortened: as §1
# [3] = system: Influenza A virus; test: Antiviral activity against Influenza A virus (A/California/7/2009(H1N1)) infected in MDCK cells assessed as reduction in virus-induced cytopathic effect measured on day 5 by Celltiter-Glo luminescence assay; format: functional, organism-based; conditions: 120 h; procedure, shortened: as §1
# [4] = system: Influenza B virus; test: Antiviral activity against Influenza B virus (B/Brisbane/60/2008) infected in MDCK cells assessed as reduction in virus-induced cytopathic effect measured on day 5 by Celltiter-Glo luminescence assay; format: functional, organism-based
# [5] = system: MDCK; test: Cytotoxicity against MDCK cells assessed as reduction in cell viability measured after 48 hrs by CellTiter Glo assay; format: cell-based, Canis lupus familiaris; conditions: dog
# Procedure, shortened: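 MDCK cells were incubated with compound under the conditions of the 48 h replication assay. Cytotoxicity was read with the CellTiter-Glo ATP viability assay. Follow-up viability testing used 5, 10, 50 and 100 μM.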
# [6] = system: Influenza A virus; test: Antiviral activity against Influenza A virus A/PR/8/34 (H1N1) infected in MDCK cells assessed as fold reduction in virus titer at 10 uM measured after 48 hrs by hemagglutination assay relative to control; format: functional, A/Puerto Rico/8/1934(H1N1)
# Procedure, shortened: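 MDCK cells were infected with A/PR/8/34 (H1N1) at MOI 0.1 and incubated with compound for 48 h. Supernatant virus was then quantified by hemagglutination assay and standard TCID50 analysis. The single-concentration screen used 10 μM and reports fold reduction in titer. Dose-response runs used triplicate cultures, with percent titer decrease back-calculated from TCID50.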
# [7] = AUClast in C57BL/6 mouse liver at 30 mg/kg, ip; format: ADME, organism-based; set-up: dose 30 mg/kg, time 0 - last, route intraperitoneal
# Procedure, shortened: (§3)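 Male C57BL/6 mice received a single intraperitoneal dose of 30 mg/kg (N=3). Compound concentrations were followed over time in plasma, liver and lung. Tmax, Cmax, terminal t1/2, AUClast and AUCINF were derived from the mean concentration-time profiles.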
# [8] = AUC (infinity) in C57BL/6 mouse liver at 30 mg/kg, ip; format: ADME, organism-based; set-up: dose 30 mg/kg, time infinity, route intraperitoneal; procedure, shortened: as §3
# [9] = Aqueous kinetic solubility of the compound; format: physicochemical; conditions: buffer
# [10] = Stability of the compound in mouse liver microsomes assessed as parent compound remaining measured immediately; format: ADME, Microsome; conditions: read-out: Stability
# Procedure, shortened: (§4)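 Mouse liver microsomes; percent parent compound remaining measured at 0, 15 and 30 min.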
# [11] = Stability of the compound in mouse liver microsomes assessed as parent compound remaining measured after 30 mins; format: ADME, Microsome; conditions: read-out: Stability; procedure, shortened: as §4
# [12] = Apparent permeability across apical to basolateral side in human Caco2 cells measured after 2 hrs; format: ADME, cell-based; conditions: caco-2, 2 h
# Procedure, shortened: (§5)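 Permeability was measured across Caco-2 monolayers in both directions, apical to basolateral and basolateral to apical. […] Runs were done with and without 3% BSA, and mass recovery (%) was reported for each direction. Efflux ratio = Papp B→A / Papp A→B.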
# [13] = Cmax in C57BL/6 mouse plasma at 30 mg/kg, ip; format: ADME, organism-based; set-up: dose 30 mg/kg, route intraperitoneal; conditions: C57BL/6, mouse, plasma, read-out: Cmax; procedure, shortened: as §3
# [14] = AUClast in C57BL/6 mouse plasma at 30 mg/kg, ip; format: ADME, organism-based; set-up: dose 30 mg/kg, route intraperitoneal, time 0 - last; procedure, shortened: as §3
# [15] = Toxicity in C57BL/6 mouse assessed as adverse effect at 30 mg/kg, ip; format: organism-based; conditions: in vivo
# [16] = Apparent permeability across basolateral to apical side in human Caco2 cells measured after 2 hrs; format: ADME, cell-based; conditions: caco-2, 2 h; procedure, shortened: as §5
# [17] = system: Saccharomyces cerevisiae; test: Effect on growth of Yeast 9526-6-2 harboring pYES at 50 uM measured up to 60 hrs; format: organism-based; conditions: in vivo
# Procedure, shortened: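 Control yeast carrying empty pYES and NS1-expressing NS1-pYES strain grown with DMSO or compound at 50 μM. Growth measured as OD600 at 22, 42 and 60 h.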
# [18] = as §2; format: cell-based, Canis lupus familiaris; conditions: dog, MDCK cells; procedure, shortened: as §1
# [19] = Stability of the compound in mouse liver microsomes assessed as parent compound remaining measured after 15 mins; format: ADME, Microsome; conditions: read-out: Stability; procedure, shortened: as §4
# [20] = Toxicity in C57BL/6 mouse assessed as effect on lungs at 30 mg/kg, ip; format: organism-based; conditions: in vivo
# [21] = Tmax in C57BL/6 mouse plasma at 30 mg/kg, ip; format: ADME, organism-based; conditions: C57BL/6, mouse, plasma, read-out: Tmax
# Procedure, shortened: (§6)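 Male C57BL/6 mice, single intraperitoneal 30 mg/kg dose, N=3. Plasma, liver and lung concentrations followed over time to give concentration-time profiles, from which Tmax, Cmax, terminal t1/2, AUClast and AUCINF were derived.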
# [22] = Toxicity in C57BL/6 mouse assessed as effect on liver at 30 mg/kg, ip; format: organism-based; conditions: in vivo
# [23] = AUC (infinity) in C57BL/6 mouse plasma at 30 mg/kg, ip; format: ADME, organism-based; set-up: dose 30 mg/kg, route intraperitoneal, time infinity; procedure, shortened: as §3
# [24] = Terminal half life in C57BL/6 mouse lung at 30 mg/kg, ip; format: ADME, organism-based; conditions: read-out: beta t1/2 (converted); procedure, shortened: as §6
# [25] = Cmax in C57BL/6 mouse lung at 30 mg/kg, ip; format: ADME, organism-based; set-up: dose 30 mg/kg, route intraperitoneal; procedure, shortened: as §3
# [26] = Tmax in C57BL/6 mouse lung at 30 mg/kg, ip; format: ADME, organism-based; procedure, shortened: as §6
# [27] = AUC (infinity) in C57BL/6 mouse lung at 30 mg/kg, ip; format: ADME, organism-based; set-up: dose 30 mg/kg, route intraperitoneal, time infinity; procedure, shortened: as §3
# [28] = Cmax in C57BL/6 mouse liver at 30 mg/kg, ip; format: ADME, organism-based; set-up: dose 30 mg/kg, route intraperitoneal; procedure, shortened: as §3
# [29] = Terminal half life in C57BL/6 mouse liver at 30 mg/kg, ip; format: ADME, organism-based; conditions: read-out: beta t1/2 (converted); procedure, shortened: as §6
# [30] = AUClast in C57BL/6 mouse lung at 30 mg/kg, ip; format: ADME, organism-based; set-up: dose 30 mg/kg, route intraperitoneal, time 0 - last; procedure, shortened: as §3
# [31] = Tmax in C57BL/6 mouse liver at 30 mg/kg, ip; format: ADME, organism-based; procedure, shortened: as §6
# [32] = Terminal half life in C57BL/6 mouse plasma at 30 mg/kg, ip; format: ADME, organism-based; conditions: C57BL/6, mouse, plasma, read-out: beta t1/2 (converted); procedure, shortened: as §6
smiles,measurement,setting,value
CCOc1cc(-c2c(C#N)c(O)nc3c2c(C)nn3-c2ccc(F)cc2)ccc1O,pEC50,[1],4.32
same,EC90,[1],> 50 µM
same,CC50,[2],> 50 µM
same,pEC50,[3],5.77
same,EC90,[3],4.9 µM
same,Activity,[4],inactive
same,Activity,[5],Non-Toxic
same,fold change (FC),[6],2
COc1cc(-c2ccnc3c2c(C)nn3-c2cccc(C(F)(F)F)c2)ccc1O,AUC(0-t),[7],119000 ng·h/mL
same,AUC(0-inf),[8],120000 ng·h/mL
same,Kinetic_solubility,[9],1.7 µM
same,remaining at 0 min,[10],100%
same,remaining at 0.5 h,[11],16%
same,Papp,[12],0.13 ×10⁻⁶ cm/s
same,Cmax,[13],4470 ng/mL
same,AUC(0-t),[14],5960 ng·h/mL
same,Activity,[15],Non-Toxic
same,Papp,[16],0.38 ×10⁻⁶ cm/s
same,Activity,[17],Non-Toxic
same,CC50 at 5 day,[18],24.5 to 49 µM
same,remaining at 0.25 h,[19],25%
same,Activity,[20],Non-Toxic
same,Tmax,[21],4.98 min
same,Activity,[22],Non-Toxic
same,AUC(0-inf),[23],5970 ng·h/mL
same,half-life,[24],5 h
same,Cmax,[25],36200 ng/mL
same,Activity,[5],Non-Toxic
same,Tmax,[26],4.98 min
same,AUC(0-inf),[27],49100 ng·h/mL
same,Cmax,[28],64000 ng/mL
same,half-life,[29],5.3 h
same,AUC(0-t),[30],49100 ng·h/mL
same,Tmax,[31],4.98 min
same,half-life,[32],5.2 h

# Reference: ChEMBL document CHEMBL4316619 (Bioorg Med Chem Lett, 2019)
